Measurements published in ChEMBL document CHEMBL1123792, “Nonsteroidal cardiotonics. 1. 2-Pyridyl-6,7-dihydro-3H,5H-pyrrolo[2,3-f]benzimidazol-6-ones, a novel class of cardiotonic agents” (1987).

How the values were obtained:
Rattus norvegicus [1] = test: Maximum increase in dP/dt recorded in mmHg/s at the dose 3.0 mg/kg administered intravenously in rat.; assay type: functional; details: route intravenous
Procedure, shortened: (§1)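 Anesthetized rats, dP/dt50, BP and HR (HR from LVP by pulse counter) recorded continuously. Increasing single bolus doses into jugular vein, 0.5 mL/kg, 10 min apart. Values read 10 min post-injection as steady state, not 1–3 min peak. ED1.5 = dose raising dP/dt50 by 1500 mmHg/s; max = peak rise from control; usually mean of four.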

Felis catus [2] = test: Maximum increase in dP/dt recorded in mmHg/s at the dose 3.0 mg/kg administered intravenously in cat; assay type: functional; details: route intravenous
Procedure, shortened: (§2)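 Cats of either sex on pentobarbitone (45 mg/kg ip, then 0.1 mg/kg × min infusion), ventilated, open chest. Dextran 10 mL/kg iv, then desacetylmepitranolol 0.3 mg/kg iv for β-blockade failure. LVP/HR via Millar tip in left ventricle; BP, dP/dt50. Rising iv bolus doses 10 min apart, read at 10 min. ED1.5 = dose raising dP/dt50 by 1500 mmHg/s; usually mean of four.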

Canis familiaris [3] = test: Effective dose required to produce an increase in dP/dt50, blood pressure by 1500 mmHg/s was determined in dog by intravenous administration; assay type: functional, Canis lupus familiaris
Procedure, shortened: (§3)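 Conscious mongrel dogs (both sexes, 25–30 kg), chronically instrumented via left thoracotomy, used ≥10 days after surgery. Femoral artery BP, Millar tip LV pressure, femoral vein injection. dP/dt taken at LVP 60 mmHg. Increasing iv doses 10 min apart, readings every 10 min. ED1.5 = dose raising dP/dt by 1500 mmHg/s; max = peak rise from control; usually mean of four.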

Rattus norvegicus [4] = test: Effective dose required to produce an increase in dP/dt50, blood pressure by 1500 mmHg/s was determined in rat by intravenous administration; assay type: functional; procedure, shortened: as §1
Canis familiaris [5] = test: Maximum increase in dP/dt recorded in mmHg/s at the dose 3.0 mg/kg administered intravenously in dog; assay type: functional, Canis lupus familiaris; parameters: unit not given here; details: route intravenous; procedure, shortened: as §3
Felis catus [6] = test: Effective dose required to produce an increase in dP/dt50, blood pressure by 1500 mmHg/s was determined in cat by intravenous administration; assay type: functional; procedure, shortened: as §2
Felis catus [7] = test: Maximum increase in dP/dt recorded in mmHg/s at the dose 10.0 mg/kg administered intravenously in cat; assay type: functional; details: route intravenous; procedure, shortened: as §2
Rattus norvegicus [8] = test: Maximum increase in dP/dt recorded in mmHg/s at the dose 10.0 mg/kg administered intravenously in rat.; assay type: functional; details: route intravenous; procedure, shortened: as §1
Felis catus [9] = test: Maximum increase in dP/dt recorded in mmHg/s at the dose 1.0 mg/kg administered intravenously in cat; assay type: functional; details: route intravenous; procedure, shortened: as §2
Rattus norvegicus [10] = test: Maximum increase in dP/dt recorded in mmHg/s at the dose 1.0 mg/kg administered intravenously in rat.; assay type: functional; details: route intravenous; procedure, shortened: as §1
Felis catus [11] = test: Maximum increase in dP/dt recorded in mmHg/s at the dose 0.1 mg/kg administered intravenously in cat; assay type: functional; details: route intravenous; procedure, shortened: as §2
Canis familiaris [12] = test: Maximum increase in dP/dt recorded in mmHg/s at the dose in parentheses administered intravenously in dog; assay type: functional, Canis lupus familiaris; procedure, shortened: as §3
Canis familiaris [13] = test: Maximum increase in dP/dt recorded in mmHg/s at the dose 1.0 mg/kg administered intravenously in dog; assay type: functional, Canis lupus familiaris; details: route intravenous; procedure, shortened: as §3
Felis catus [14] = test: Maximum increase in dP/dt recorded in mmHg/s at the dose 0.3 mg/kg administered intravenously in cat; assay type: functional; details: route intravenous; procedure, shortened: as §2
Rattus norvegicus [15] = test: Maximum increase in dP/dt recorded in mmHg/s at the dose 0.1 mg/kg administered intravenously in rat.; assay type: functional; details: route intravenous; procedure, shortened: as §1

SMILES	ED1.5 (Canis familiaris [3]) [mg/kg]	ED1.5 (Rattus norvegicus [4]) [mg/kg]	ED1.5 (Felis catus [6]) [mg/kg]	further results
CCOC(=O)C1(C)C(=O)Nc2cc3[nH]c(-c4ccncc4)nc3cc21 (configuration not stated)	0.64	0.09	0.25	Max (Rattus norvegicus [1]): 4200 mmHg/s; Max (Felis catus [2]): 3700 mmHg/s; Max (Canis familiaris [5]): >3.6
CC1(C)C(=O)Nc2cc3[nH]c(Cc4ccncc4)nc3cc21		1.14	0.6	Max (Felis catus [7]): 3800 mmHg/s; Max (Rattus norvegicus [8]): 4100 mmHg/s
CC1(C(=O)NN)C(=O)Nc2cc3[nH]c(-c4ccncc4)nc3cc21 (configuration not stated)		>10		
CC1(C)C(=O)Nc2cc3[nH]c(CCc4ccncc4)nc3cc21		>10		
O=C1Nc2cc3[nH]c(-c4ccncc4)nc3cc2C12CCCC2	0.77	0.2	0.08	Max (Rattus norvegicus [1]): 3300 mmHg/s; Max (Felis catus [9]): 2800 mmHg/s; Max (Canis familiaris [5]): 2.2
CCC1C(=O)Nc2cc3[nH]c(-c4cccnc4)nc3cc21 (configuration not stated)		0.39	0.15	Max (Felis catus [9]): 2300 mmHg/s; Max (Rattus norvegicus [8]): 4000 mmHg/s
CC1C(=O)Nc2cc3[nH]c(-c4ccncc4)nc3cc21 (configuration not stated)	0.58	0.02	0.01	Max (Rattus norvegicus [10]): 4400 mmHg/s; Max (Felis catus [11]): 2500 mmHg/s; Max (Canis familiaris [5]): 1.7
CC1(C)C(=O)Nc2cc3[nH]c(-c4cc[n+]([O-])cc4)nc3cc21	0.44	0.03		Max (Rattus norvegicus [10]): 4900 mmHg/s; Max (Canis familiaris [12]): 1800 mmHg/s
CC1(C)C(=O)Nc2cc3[nH]c(-c4ccccn4)nc3cc21	1.11	0.96	0.23	Max (Rattus norvegicus [1]): 2400 mmHg/s; Max (Felis catus [2]): 2700 mmHg/s; Max (Canis familiaris [5]): 1.7
O=C1Nc2cc3[nH]c(-c4ccncc4)nc3cc2C1C1CCCC1 (configuration not stated)		>10		
CCCCc1ccc(-c2nc3cc4c(cc3[nH]2)C(C)(C)C(=O)N4)nc1		>3		
CC1(C)C(=O)Nc2cc3[nH]c(-c4ccnc(O)c4)nc3cc21		0.87	0.21	Max (Felis catus [9]): 2400 mmHg/s; Max (Rattus norvegicus [8]): 3400 mmHg/s
Cc1ccc(-c2nc3cc4c(cc3[nH]2)C(C)(C)C(=O)N4)cn1		>3		
Cc1cc(-c2nc3cc4c(cc3[nH]2)C(C)(C)C(=O)N4)ccn1	0.51	0.29	0.03	Max (Rattus norvegicus [10]): 2500 mmHg/s; Max (Felis catus [11]): 2700 mmHg/s; Max (Canis familiaris [13]): 1800 mmHg/s
CC1(C)C(=O)Nc2cc3[nH]c(/C=C/c4cccnc4)nc3cc21		1.21		Max (Rattus norvegicus [8]): 4300 mmHg/s
CCC1(CC)C(=O)Nc2cc3[nH]c(-c4ccncc4)nc3cc21		>3		Max (Rattus norvegicus [8]): 1900 mmHg/s
CC1(C)C(=O)Nc2cc3[nH]c(-c4ccnc(Cl)c4)nc3cc21		0.07	0.07	Max (Rattus norvegicus [10]): 3900 mmHg/s
COc1nc(C)ccc1-c1nc2cc3c(cc2[nH]1)C(C)(C)C(=O)N3		>10		
CC(C)CC1C(=O)Nc2cc3[nH]c(-c4ccncc4)nc3cc21 (configuration not stated)		>3		
CCC1C(=O)Nc2cc3[nH]c(-c4ccncc4)nc3cc21 (configuration not stated)	0.09	0.06	0.04	Max (Rattus norvegicus [1]): 4500 mmHg/s; Max (Felis catus [14]): 2500 mmHg/s; Max (Canis familiaris [13]): 2300 mmHg/s
CC(C)C1C(=O)Nc2cc3[nH]c(-c4ccncc4)nc3cc21 (configuration not stated)		>3		Max (Rattus norvegicus [8]): 2200 mmHg/s
CC1(C)C(=O)Nc2cc3[nH]c(-c4cccnc4)nc3cc21	0.51	1	0.02	Max (Rattus norvegicus [1]): 3500 mmHg/s; Max (Felis catus [14]): 3500 mmHg/s; Max (Canis familiaris [5]): 2.5
CC1C(=O)Nc2cc3[nH]c(-c4cccnc4)nc3cc21 (configuration not stated)	0.08	0.06	0.03	Max (Rattus norvegicus [1]): 4600 mmHg/s; Max (Felis catus [14]): 2300 mmHg/s; Max (Canis familiaris [13]): 2400 mmHg/s
CC1(C)C(=O)Nc2cc3[nH]c(-c4ccncc4)nc3cc21 [ADIBENDAN]	0.2	0.01	0.01	Max (Felis catus [14]): 2000 mmHg/s; Max (Rattus norvegicus [15]): 3700 mmHg/s; Max (Canis familiaris [13]): 2000 mmHg/s
Cc1[nH]c(=O)c(C#N)cc1-c1ccncc1 [MILRINONE]	0.4	0.14	0.13	Max (Felis catus [7]): 3000 mmHg/s; Max (Rattus norvegicus [8]): 3400 mmHg/s; Max (Canis familiaris [13]): 2000 mmHg/s
